Test results: ChEMBL document CHEMBL1145477, “Activity of T-1106 in a hamster model of yellow Fever virus infection” (Antimicrob Agents Chemother, 2007)
Activity calls are given as the source filed them. The calls are words filed in the database; no cut-off is given here.

Experiments:
Yellow fever virus [1] = experiment: Antiviral activity against YFV Jimenez infected in Syrian golden hamster assessed as survival of animal at 100 mg/kg, bid ip for 7 days; type: functional, organism-based; parameters: dose 100 mg/kg
Yellow fever virus [2] = experiment: Antiviral activity against YFV Jimenez infected in Syrian golden hamster liver assessed as mean day to death at 100 mg/kg/day, ip bid for 8 days administered after 3 days post-infection; type: functional; details: route intraperitoneal
[3] = Selectivity index, ratio of CC50 for african green monkey Vero cells to EC50 for YFV infected in Vero cells; type: functional
How it was run: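 Jimenez hamster-adapted YFV at 10 CCID50/well on Vero or CV-1 monolayers; seven drug concentrations added 5–10 min before virus; 37°C for 6 days. CPE scored microscopically, then neutral red uptake (0.34% dye, 2 h, eluted and quantified). EC50 derived; CC50 from uninfected drug-treated cells; SI = CC50/EC50.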

Yellow fever virus [4] = experiment: Antiviral activity against YFV Jimenez infected in Syrian golden hamster liver assessed as weight change at 100 mg/kg/day, ip bid for 8 days administered after 2 days post-infection; type: functional; details: route intraperitoneal
[5] = Selectivity index, ratio of CC50 for MDBK cells to […] for BVDV; type: functional
Yellow fever virus [6] = experiment: Antiviral activity against YFV Jimenez infected in Syrian golden hamster liver administered 4 hrs before viral challenge twice daily for 4 days post-infection by infectious cell culture assay; type: functional, organism-based
How it was run: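 Liver was collected at necropsy 4 dpi from 5 hamsters per group, after b.i.d. dosing that began 4 h before i.p. Jimenez YFV challenge. Homogenates were diluted serially from 10−1 to 10−8 onto semiconfluent Vero cells in four replicate columns. CPE was scored microscopically after 6 days, and titer was extrapolated from dilution and tissue weight.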

Yellow fever virus [7] = experiment: Antiviral activity against YFV Jimenez infected in Syrian golden hamster assessed as weight change at 10 mg/kg, ip bid for 7 days; type: functional; details: route intraperitoneal
Yellow fever virus [8] = experiment: Antiviral activity against YFV Jimenez infected in Syrian golden hamster liver assessed as survival at 100 mg/kg/day, ip bid for 8 days administered after 1 day post-infection; type: functional, organism-based
Yellow fever virus [9] = experiment: Antiviral activity against YFV Jimenez infected in Syrian golden hamster assessed as serum alanine aminotransferase at 32 mg/kg, ip bid for 7 days; type: functional; details: route intraperitoneal
How it was run: (§1)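 YFV (Jimenez)-infected female hamsters were treated b.i.d. i.p. or p.o. Serum was drawn by ocular sinus at 6 dpi. ALT was read with a colorimetric kit adapted to microplates: substrate plus serum for 30 min at 37°C, then colour reagent and developer, absorbance at 505 nm. Values are IU/liter against saline controls.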

Yellow fever virus [10] = experiment: Antiviral activity against YFV Jimenez infected in Syrian golden hamster liver assessed as alanine aminotransferase at 100 mg/kg/day, ip bid for 8 days administered after 1 day post-infection; type: functional; details: route intraperitoneal; how it was run: as §1
Yellow fever virus [11] = experiment: Antiviral activity against YFV Jimenez infected in Syrian golden hamster liver assessed as alanine aminotransferase at 100 mg/kg/day, ip bid for 8 days administered after 2 days post-infection; type: functional; details: route intraperitoneal; how it was run: as §1
Yellow fever virus [12] = experiment: Antiviral activity against YFV Jimenez infected in Syrian golden hamster liver assessed as mean day to death at 100 mg/kg/day, ip bid for 8 days administered after 4 day post-infection; type: functional; details: route intraperitoneal
Yellow fever virus [13] = experiment: Antiviral activity against YFV Jimenez infected in Syrian golden hamster assessed as mean day to death after 21 days post-infection at 10 mg/kg, ip bid for 7 days; type: functional; details: route intraperitoneal
Yellow fever virus [14] = experiment: Antiviral activity against YFV Jimenez infected in Syrian golden hamster assessed as survival of animal at 100 mg/kg, po for 7 days; type: functional, organism-based; parameters: dose 100 mg/kg
Yellow fever virus [15] = experiment: Antiviral activity against YFV Jimenez infected in Syrian golden hamster liver assessed as weight change at 100 mg/kg/day, ip bid for 8 days administered after 3 days post-infection; type: functional; details: route intraperitoneal
Yellow fever virus [16] = experiment: Antiviral activity against YFV Jimenez infected in Syrian golden hamster assessed as serum alanine aminotransferase at 100 mg/kg, ip bid for 7 days; type: functional; details: route intraperitoneal; how it was run: as §1
Yellow fever virus [17] = experiment: Antiviral activity against YFV Jimenez infected in Syrian golden hamster liver assessed as weight change at 100 mg/kg/day, ip bid for 8 days administered after 5 day post-infection; type: functional; details: route intraperitoneal
Yellow fever virus [18] = experiment: Antiviral activity against YFV Jimenez infected in Syrian golden hamster liver assessed as mean day to death at 100 mg/kg/day, ip bid for 8 days administered after 2 days post-infection; type: functional; details: route intraperitoneal
Yellow fever virus [19] = experiment: Antiviral activity against YFV Jimenez infected in Syrian golden hamster assessed as mean day to death after 21 days post-infection at 32 mg/kg, po bid for 7 days; type: functional
Syrian golden hamster = experiment: Toxicity in YFV infected Syrian golden hamster assessed as assessed as weight change at 32 mg/kg/day, ip bid for 7 days; type: organism-based, Mesocricetus auratus; parameters: route intraperitoneal; details: in vivo, 168 h
How it was run: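 Female Syrian golden hamsters (~100 g), toxicity-control groups of three, sham-infected. Drug suspended in saline or 0.4% carboxymethyl cellulose, given i.p. b.i.d. 12 h apart from −4 h through 7 days. Mortality checked daily; weight taken at 0, 3 and 6 dpi, with change taken as 3-to-6 dpi difference.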

Yellow fever virus [20] = experiment: Antiviral activity against YFV Jimenez infected in Syrian golden hamster assessed as mean day to death after 21 days post-infection at 100 mg/kg, po bid for 7 days; type: functional
Yellow fever virus [21] = experiment: Antiviral activity against YFV Jimenez infected in Syrian golden hamster liver assessed as survival at 100 mg/kg/day, ip bid for 8 days administered after 3 days post-infection; type: functional, organism-based
Yellow fever virus [22] = experiment: Antiviral activity against YFV Jimenez infected in Syrian golden hamster liver assessed as alanine aminotransferase at 100 mg/kg/day, ip bid for 8 days administered after 3 days post-infection; type: functional; details: route intraperitoneal; how it was run: as §1
Yellow fever virus [23] = experiment: Antiviral activity against YFV Jimenez infected in Syrian golden hamster assessed as mean day to death after 21 days post-infection at 100 mg/kg, ip bid for 7 days; type: functional; details: route intraperitoneal
Yellow fever virus [24] = experiment: Antiviral activity against YFV Jimenez infected in Syrian golden hamster assessed as serum alanine aminotransferase at 100 mg/kg, po bid for 7 days; type: functional; how it was run: as §1
Yellow fever virus [25] = experiment: Antiviral activity against YFV Jimenez infected in Syrian golden hamster assessed as weight change at 100 mg/kg, ip bid for 7 days; type: functional; details: route intraperitoneal

With `NC(=O)c1nccn([C@@H]2O[C@H](CO)[C@@H](O)[C@H]2O)c1=O` as the compound, how does the Activity (Yellow fever virus [1]) read?
The Activity was “Active”.

And the Activity (Yellow fever virus [2])?
Its Activity is >21 days.

What about the “Ratio CC50/EC50” value [3] of the same compound?
Its value is 1.

And the Activity (Yellow fever virus [4])?
Its Activity is 6.3 g.

What about the “Ratio CC50/EC50” value [5] of the same compound?
The value was 207.

And the Activity (Yellow fever virus [6])?
Its Activity is “Active”.

What about the Activity (Yellow fever virus [7]) of the same compound?
The Activity was -1.8 g.

What about the Activity (Yellow fever virus [8]) of the same compound?
The Activity was “Active”.

And the Activity (Yellow fever virus [9])?
Its Activity is 65 IU/L.

And the Activity (Yellow fever virus [10])?
The Activity was 56 IU/L.

What about the Activity (Yellow fever virus [11]) of the same compound?
The Activity was 57 IU/L.

And the Activity (Yellow fever virus [12])?
The Activity was 6 days.

And the Activity (Yellow fever virus [13])?
The Activity was 8 days.

What about the Activity (Yellow fever virus [14]) of the same compound?
Its Activity is “Active”.

What about the Activity (Yellow fever virus [15]) of the same compound?
Its Activity is 2.9 g.

What about the Activity (Yellow fever virus [16]) of the same compound?
Its Activity is 56 IU/L.

And the Activity (Yellow fever virus [17])?
Its Activity is -6.9 g.

What about the Activity (Yellow fever virus [18]) of the same compound?
Its Activity is >21 days.

What about the Activity (Yellow fever virus [19]) of the same compound?
The Activity was >21 days.

And the Activity (Syrian golden hamster)?
The Activity was 8.3 g.

And the Activity (Yellow fever virus [20])?
The Activity was >21 days.

What about the Activity (Yellow fever virus [21]) of the same compound?
Its Activity is “Active”.

What about the Activity (Yellow fever virus [22]) of the same compound?
Its Activity is 79 IU/L.

What about the Activity (Yellow fever virus [23]) of the same compound?
Its Activity is >21 days.

What about the Activity (Yellow fever virus [24]) of the same compound?
The Activity was 56 IU/L.

And the Activity (Yellow fever virus [25])?
Its Activity is 7.1 g.
